We go through 26 molecules from ChEMBL document CHEMBL4673255, “Acylated 1H-1,2,4-Triazol-5-amines Targeting Human Coagulation Factor XIIa and Thrombin: Conventional and Microscale Synthesis, Anticoagulant Properties, and Mechanism of Action” (J Med Chem, 2020).

Structures are written as SMILES.

Data set [1] concerns Blood. The data set can be described thus: Effect on blood coagulation in human blood assessed as increase in prothrombin time at 300 uM incubated for 3 mins followed by CaCl2 addition by PT reagent based assay relative to control. Type of data set: ADME, tissue-based. The following applies: 0.05 h. An outline of the steps: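 Clotting was started with PT reagent already containing CaCl2, prewarmed to 37 °C, and clotting time was recorded. Increase is given relative to DMSO; at least triplicate, mean ± SD.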

Another data set deals with Coagulation factor X (Homo sapiens, UniProt P00742). The data set can be described thus: Inhibition of human coagulation factor Xa using Boc-Ile-Glu-Gly-Arg-AMC as fluorogenic substrate measured at 1 min interval for 1 hr by fluorometric assay.
Sequence of Coagulation factor X (P00742 41-179 limits assumed): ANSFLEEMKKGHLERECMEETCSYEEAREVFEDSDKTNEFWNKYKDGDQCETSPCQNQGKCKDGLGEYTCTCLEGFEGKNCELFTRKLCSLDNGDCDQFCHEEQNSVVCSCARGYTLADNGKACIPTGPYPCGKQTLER
Sequence of Coagulation factor X (P00742 235-488 limits assumed): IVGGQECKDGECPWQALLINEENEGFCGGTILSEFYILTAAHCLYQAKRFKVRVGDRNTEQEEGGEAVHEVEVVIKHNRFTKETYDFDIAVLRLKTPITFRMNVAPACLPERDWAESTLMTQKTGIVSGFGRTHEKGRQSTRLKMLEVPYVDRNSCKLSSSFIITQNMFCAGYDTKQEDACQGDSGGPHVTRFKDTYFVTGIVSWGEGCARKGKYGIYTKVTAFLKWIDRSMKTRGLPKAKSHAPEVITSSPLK
The target in another data set is T1, Coagulation factor XII (Homo sapiens, UniProt P00748).
T1 sequence (P00748 whole entry): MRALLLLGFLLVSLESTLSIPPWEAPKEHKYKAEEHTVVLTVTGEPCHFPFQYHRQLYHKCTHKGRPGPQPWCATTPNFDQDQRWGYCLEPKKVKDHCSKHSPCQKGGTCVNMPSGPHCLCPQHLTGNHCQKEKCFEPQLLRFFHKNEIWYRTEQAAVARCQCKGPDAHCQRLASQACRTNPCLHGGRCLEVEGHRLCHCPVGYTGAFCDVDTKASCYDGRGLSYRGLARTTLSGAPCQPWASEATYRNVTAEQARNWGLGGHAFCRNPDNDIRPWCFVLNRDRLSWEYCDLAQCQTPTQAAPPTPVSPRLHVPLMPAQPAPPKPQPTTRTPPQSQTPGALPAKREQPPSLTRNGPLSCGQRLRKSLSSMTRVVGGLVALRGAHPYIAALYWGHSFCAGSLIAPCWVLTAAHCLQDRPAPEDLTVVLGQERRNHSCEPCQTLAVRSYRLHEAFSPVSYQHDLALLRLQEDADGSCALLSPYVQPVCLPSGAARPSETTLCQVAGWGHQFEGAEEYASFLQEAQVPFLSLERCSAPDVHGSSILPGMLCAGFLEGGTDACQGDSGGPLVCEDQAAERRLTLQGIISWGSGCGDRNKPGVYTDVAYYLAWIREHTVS
The data set can be described thus: Inhibition of human coagulation factor XIIA using Boc-Gln-Gly-Arg-AMC as fluorogenic substrate measured at 1 min interval for 1 hr by fluorometric assay.

Data set [2] has as its target T2, Coagulation factor XII (Homo sapiens) (UniProt P00748).
T2 sequence (whole entry): T1 sequence (P00748 whole entry)
The data set can be described thus: Inhibition of human coagulation factor XIIA in presence of Boc-Gln-Gly-Arg-AMC as fluorogenic substrate at 1 uM measured at 1 min interval for 1 hr by fluorometric assay relative to control. In outline:
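Screening of crude microscale amide-coupling products. Conversion was measured by 1H NMR and product content normalised to 76 µmol/L in DMSO, then tested at 1 µM and 100 nM in the fluorogenic FXIIa or thrombin assay. A 0-conversion reaction served as blank. Percent inhibition is from triplicates.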

In a further data set the target is Prothrombin (Homo sapiens, UniProt P00734). The data set can be described thus: Inhibition of human coagulation factor alpha-thrombin using Boc-Val-Pro-Arg-AMC as fluorogenic substrate measured at 1 min interval for 1 hr by fluorometric assay.
The nature of data set [3]: Inhibition of porcine trypsin using Z-Gly-Gly-Arg-AMC as fluorogenic substrate measured at 1 min interval for 1 hr by fluorometric assay. Details: species or system Sus scrofa.
For data set [4], the system named is Blood. The data set can be described thus: Anticoagulant activity in human blood assessed as increase in activated partial thromboplastin time at 300 uM incubated for 1 min by aPTT reagent based assay relative to control. Type of data set: functional. An outline of the steps:
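Compounds were tested at 300 µM, and the increase was expressed relative to DMSO. The doubling concentration (EC2×) is the concentration prolonging aPTT twofold. At least triplicate, mean ± SD.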

The next data set is filed under the species Homo sapiens. The data set can be described thus: Selectivity index, ratio of IC50 for inhibition of human coagulation factor alpha-thrombin using Boc-Val-Pro-Arg-AMC as fluorogenic substrate to IC50 for inhibition of human coagulation factor XIIA using Boc-Gln-Gly-Arg-AMC as fluorogenic substrate incubated for 1 hr by fluorometric assay.

Broadly, the IC50 is the concentration at which inhibition is half-maximal. Read a low IC50 as greater potency in that assay. As a reminder, the inhibition is the share of the control response that was lost under treatment.

Take `Cc1cccc(C(=O)n2nc(-c3ccccn3)nc2N)c1`: the values for the Activity in the data set on Blood [1] and in the data set with Blood [4] were 12% and 124%, respectively. The IC50 against Coagulation factor X is over 5 µM; against Coagulation factor XII, 0.093 µM; at Prothrombin it was 0.086 µM; in data set [3], over 5 µM. In data set [2], the inhibition stood at 83%.
In the case of `Nc1nc(-c2ccccn2)nn1C(=O)c1cccnc1`, the IC50 at Coagulation factor X was over 5 µM; against Coagulation factor XII it was 1.61 µM; against Prothrombin it was 0.494 µM; in data set [3], over 5 µM. For the same molecule, the inhibition in data set [2] stood at 43%.
For `CCc1ccc(C(=O)n2nc(-c3ccccn3)nc2N)cc1`, the Activity with Blood [1] turned out to be 6%; in the data set with Blood [4], 114%. Further, the 50% inhibitory concentration (IC50) against Coagulation factor X is over 5 µM; on Coagulation factor XII, 0.162 µM; on Prothrombin, 0.308 µM; in data set [3], over 5 µM. The inhibition in data set [2] is 85%.
Consider `CCOc1ccc(Nc2nc(N)n(C(=O)c3ccccc3)n2)cc1`, for which the IC50 was over 5 µM against Coagulation factor X, over 1 µM on Coagulation factor XII, over 5 µM against Prothrombin and over 5 µM in data set [3].
Take `Nc1nc(-c2ccccn2)nn1C(=O)c1ccc(F)cc1`: the Activity with Blood [1] amounted to 8%; in the data set with Blood [4], 78%. Moreover, the IC50 on Coagulation factor X was over 5 µM; against Coagulation factor XII, 0.306 µM; at Prothrombin, 0.481 µM; in data set [3] it was over 5 µM. Moreover, the inhibition in data set [2] is 79%.
Regarding `Nc1nc(Nc2cccnc2)nn1C(=O)c1ccccc1`, the Activity in the data set with Blood [1] is reported as 2%; in the data set on Blood [4], 1%. Moreover, the concentration for half-maximal inhibition (IC50) was over 5 µM against Coagulation factor X, over 5 µM at Coagulation factor XII, over 8 µM on Prothrombin and over 5 µM in data set [3].
`Nc1nc(-c2ccccc2)nn1C(=O)c1ccccc1`: the Activity worked out at 5% with Blood [1] and 29% with Blood [4]. Further, the IC50 is over 5 µM at Coagulation factor X, 0.539 µM against Coagulation factor XII, 1.24 µM on Prothrombin and over 5 µM in data set [3].
For `Nc1nc(-c2ccccn2)nn1C(=O)c1ccco1`, the IC50 against Coagulation factor X was over 5 µM; at Coagulation factor XII, 0.968 µM; at Prothrombin, 1.77 µM; in data set [3], over 5 µM. Besides, in data set [2], the inhibition was determined as 54%.
Consider `Nc1nc(-c2ccccn2)nn1C(=O)c1ccc(Br)cc1`, for which the Activity in the data set on Blood [1] stood at 16%; in the data set with Blood [4], 119%. For the same molecule, the IC50 at Coagulation factor X is over 5 µM; at Coagulation factor XII, 0.793 µM; at Prothrombin it was 0.239 µM; in data set [3], over 5 µM. Besides, in data set [2], the inhibition came out at 58%.
As to `Nc1n[nH]c(-c2ccccn2)n1`, the half-maximal inhibitory concentration (IC50) (against Coagulation factor X; against Coagulation factor XII; on Prothrombin; in data set [3]) was over 5 µM each time.
As to `Cc1ccc(S(=O)(=O)n2nc(-c3ccncc3)nc2N)cc1`, the Activity in the data set on Blood [1] turned out to be 2%; in the data set with Blood [4], 5%. Further, the IC50 on Coagulation factor X was over 5 µM; at Coagulation factor XII it was over 1 µM; on Prothrombin, over 5 µM; in data set [3], over 5 µM.
Regarding `Nc1nc(-c2ccccn2)nn1C(=O)c1ccccc1[N+](=O)[O-]`, the IC50 on Coagulation factor X is over 5 µM; at Coagulation factor XII it was 1.56 µM; on Prothrombin, over 5 µM. For the same molecule, the inhibition in data set [2] turned out to be 43%.
With `Nc1nc(-c2ccncc2)nn1C(=O)c1ccccc1`, the values for the Activity with Blood [1] and in the data set with Blood [4] were 2% and 80%, respectively. In addition, the IC50 against Coagulation factor X is over 5 µM; against Coagulation factor XII it was 0.106 µM; on Prothrombin it was 0.962 µM; in data set [3] it was over 5 µM.
Take `Nc1nc(-c2ccccn2)nn1C(=O)C1CCCCC1`: the half-inhibitory concentration (IC50) against Coagulation factor X was over 5 µM; on Coagulation factor XII, over 1 µM; on Prothrombin, over 5 µM; in data set [3], over 5 µM. Besides, in data set [2], the inhibition worked out at 11%.
Consider `Nc1n[nH]c(-c2ccccc2)n1`, for which the half-inhibitory concentration (IC50) (against Coagulation factor X; on Coagulation factor XII; against Prothrombin; in data set [3]) was over 5 µM in each case.
`Nc1nc(-c2ccccn2)nn1C(=O)c1ccc(C(F)(F)F)cc1`: the Activity in the data set with Blood [1] is given as 8%; in the data set on Blood [4], 40%. Also, the IC50 against Coagulation factor X was over 5 µM; on Coagulation factor XII, 3.21 µM; at Prothrombin it was 4.57 µM; in data set [3] it was over 5 µM. In data set [2], the inhibition amounted to 14%.
For `[H]/N=C(/N)c1ccc(NCc2nc3cc(C(=O)N(CCC(=O)O)c4ccccn4)ccc3n2C)cc1` [DABIGATRAN], the Activity in the data set with Blood [1] was determined as 539%. Moreover, on Coagulation factor XII, the IC50 was over 33 µM.
Consider `COc1ccc(C(=O)n2nc(-c3ccccn3)nc2N)cc1`, for which the Activity in the data set on Blood [1] was determined as 14%; in the data set with Blood [4], 108%. Also, the half-maximal inhibitory concentration (IC50) is over 5 µM on Coagulation factor X, 0.291 µM at Coagulation factor XII, 0.329 µM against Prothrombin and over 5 µM in data set [3]. Moreover, the inhibition in data set [2] came out at 80%.
For `Nc1nc(-c2ccccn2)nn1C(=O)CNC(=O)c1ccccc1`, the Activity with Blood [1] is recorded as 3%; in the data set with Blood [4], -2%. The half-maximal inhibitory concentration (IC50) at Coagulation factor X is over 5 µM; against Coagulation factor XII, 13.2 µM; against Prothrombin it was over 132 µM; in data set [3] it was over 5 µM. In addition, the inhibition in data set [2] came to 20%.
As to `Nc1n[nH]c(-c2ccncc2)n1`, the Activity is listed as 1% in the data set on Blood [1] and 5% in the data set on Blood [4]. Besides, the half-maximal inhibitory concentration (IC50) (against Coagulation factor X; against Coagulation factor XII; against Prothrombin; in data set [3]) was over 5 µM throughout.
Take `Nc1nc(-c2ccccn2)nn1C(=O)/C=C/c1ccccc1`: the half-inhibitory concentration (IC50) against Coagulation factor X is over 5 µM; on Coagulation factor XII, 9.82 µM; against Prothrombin, 1.56 µM; in data set [3] it was over 5 µM. Further, in data set [2], the inhibition came out at 21%.
For the molecule `Nc1nc(-c2ccncc2)nn1C(=O)C1CCCCC1`, the Activity in the data set with Blood [1] is listed as 7%; in the data set with Blood [4] it was 10%. The IC50 is over 5 µM against Coagulation factor X, over 1 µM at Coagulation factor XII, over 5 µM against Prothrombin and over 5 µM in data set [3].
On to `Nc1nc(-c2ccccn2)nn1C(=O)Cc1ccccc1`, for which the IC50 on Coagulation factor X was over 5 µM; against Coagulation factor XII, 0.21 µM; on Prothrombin it was 0.509 µM; in data set [3], over 5 µM. Besides, the inhibition in data set [2] was 87%.
Take `Nc1nc(-c2ccccn2)nn1C(=O)c1ccc(NC(=O)C(F)(F)F)cc1`: the IC50 at Coagulation factor X is over 5 µM; against Coagulation factor XII, 0.142 µM; on Prothrombin it was 3.39 µM; in data set [3], over 5 µM. Further, the inhibition in data set [2] was found to be 89%. In addition, in the data set listed under Homo sapiens, the Ratio IC50 was found to be 24.
With `Nc1nc(-c2ccccn2)nn1C(=O)C1CCOCC1`, the half-inhibitory concentration (IC50) is over 5 µM against Coagulation factor X, 12.1 µM against Coagulation factor XII, over 5 µM against Prothrombin and over 5 µM in data set [3]. Moreover, the inhibition in data set [2] worked out at 1%.
Turning to `Nc1nc(-c2ccccn2)nn1C(=O)c1ccc([N+](=O)[O-])cc1`, the Activity is given as 3% in the data set with Blood [1] and 35% in the data set on Blood [4]. Moreover, the concentration for half-maximal inhibition (IC50) is over 5 µM against Coagulation factor X, 5.93 µM against Coagulation factor XII and over 5 µM on Prothrombin. Also, in data set [2], the inhibition turned out to be 29%.
